Measurements reported in ChEMBL document CHEMBL1148046, “Marine alkaloids, 15. Two alkaloids, flustramine E and debromoflustramine B, from the marine bryozoan Flustra foliacea” (1994).
Calls of active or inactive are those of the source. The calls are words filed in the database; no cut-off is given here.

Columns and labels:
Fusarium oxysporum [1] = experiment: Antimicrobial activity against Fusarium oxysporum at 100 ppm; assay type: functional, organism-based
Globisporangium ultimum = experiment: Antimicrobial activity against Pythium ultimum at 1000 ppm; assay type: functional, organism-based
Method in brief: (§1)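 Compound applied at 1000 ppm in DMSO to each bacterial, fungal or oomycete test organism; activity read as the diameter of the growth-inhibition zone in mm.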

Botrytis cinerea [2] = experiment: Antimicrobial activity against Botrytis cinerea at 10 ppm; assay type: functional; settings: read-out: IZ
Saccharomyces cerevisiae [3] = experiment: Antimicrobial activity against Saccharomyces cerevisiae at 1000 ppm; assay type: functional; settings: read-out: IZ; method in brief: as §1
Pseudomonas aeruginosa = experiment: Antimicrobial activity against Pseudomonas aeruginosa at 1000 ppm; assay type: functional, organism-based; method in brief: as §1
Fusarium oxysporum [4] = experiment: Antimicrobial activity against Fusarium oxysporum at 1000 ppm; assay type: functional; settings: read-out: IZ; method in brief: as §1
Rhizoctonia solani [5] = experiment: Antimicrobial activity against Rhizoctonia solani at 1000 ppm; assay type: functional; settings: read-out: IZ; method in brief: as §1
Aspergillus niger = experiment: Antimicrobial activity against Aspergillus niger at 1000 ppm; assay type: functional, organism-based; method in brief: as §1
Botrytis cinerea [6] = experiment: Antimicrobial activity against Botrytis cinerea at 1000 ppm; assay type: functional; settings: read-out: IZ; method in brief: as §1
Rhizoctonia solani [7] = experiment: Antimicrobial activity against Rhizoctonia solani at 10 ppm; assay type: functional; settings: read-out: IZ
Saccharomyces cerevisiae [8] = experiment: Antimicrobial activity against Saccharomyces cerevisiae at 100 ppm; assay type: functional, organism-based
Rhizoctonia solani [9] = experiment: Antimicrobial activity against Rhizoctonia solani at 100 ppm; assay type: functional; settings: read-out: IZ
Bacillus subtilis [10] = experiment: Antimicrobial activity against Bacillus subtilis at 1000 ppm; assay type: functional; settings: read-out: IZ; method in brief: as §1
Bacillus subtilis [11] = experiment: Antimicrobial activity against Bacillus subtilis at 100 ppm; assay type: functional, organism-based
Botrytis cinerea [12] = experiment: Antimicrobial activity against Botrytis cinerea at 100 ppm; assay type: functional; settings: read-out: IZ

## CC(C)=CC[C@@]12CCN(C)[C@@H]1Nc1cc(Br)ccc12 (relative stereo) [FLUSTRAMINE E]
Fusarium oxysporum [1]
  Activity: inactive
Globisporangium ultimum
  Activity: inactive
Botrytis cinerea [2]
  zone of inhibition at 10 ppm: 21 mm
Saccharomyces cerevisiae [3]
  zone of inhibition at 1000 ppm: 14 mm
Pseudomonas aeruginosa
  Activity: inactive
Fusarium oxysporum [4]
  zone of inhibition at 1000 ppm: 10 mm
Rhizoctonia solani [5]
  zone of inhibition at 1000 ppm: 10 mm
Aspergillus niger
  Activity: inactive
Botrytis cinerea [6]
  zone of inhibition at 1000 ppm: 27 mm
Rhizoctonia solani [7]
  zone of inhibition at 10 ppm: 9 mm
Saccharomyces cerevisiae [8]
  Activity: inactive
Rhizoctonia solani [9]
  zone of inhibition at 100 ppm: 9 mm
Bacillus subtilis [10]
  zone of inhibition at 1000 ppm: 12 mm
Bacillus subtilis [11]
  Activity: inactive
Botrytis cinerea [12]
  zone of inhibition at 100 ppm: 25 mm
